Converted amounts (≈) assume the structure as drawn. The source made the active and inactive calls. The calls are words filed in the database; no cut-off is given here.
Tests used:
[1] = system: A549; test: Cytotoxicity against human A549 cells assessed as decrease in cell viability after 48 hrs; type: functional, cell-based; conditions: A549, 48 h
In short: (§1)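 Human cancer cell line viability assay run in triplicate with 48 h compound exposure. IC50 derived from viability data. Actinomycin D served as the positive control.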

[2] = system: Micrococcus luteus; test: Antibacterial activity against Micrococcus luteus NRRL B-287 after 16 to 48 hrs; type: functional
In short: (§2)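 Bacterial MIC assay run in triplicate and read after 16−48 h incubation. Kanamycin and ampicillin served as positive controls.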

[3] = system: Bacillus spizizenii; test: Antibacterial activity against Bacillus subtilis ATCC 6633 after 16 to 48 hrs; type: functional; in short: as §2
[4] = system: PC-3; test: Cytotoxicity against human PC3 cells assessed as decrease in cell viability after 48 hrs; type: functional, cell-based; conditions: PC-3, 48 h; in short: as §1
[5] = system: Staphylococcus aureus; test: Antibacterial activity against Staphylococcus aureus ATCC 6538 after 16 to 48 hrs; type: functional; in short: as §2
[6] = system: Mycolicibacterium aurum; test: Antimycobacterial activity against Mycobacterium aurum ATCC 23366 after 16 to 48 hrs; type: functional; in short: as §2
[7] = system: A549; test: Cytotoxicity against human A549 cells assessed as decrease in cell viability at 100 uM after 48 hrs; type: functional, cell-based
In short: (§3)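 Cell viability measured in triplicate after 48 h exposure to a single 100 μM concentration. Actinomycin D served as the positive control.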

[8] = system: PC-3; test: Cytotoxicity against human PC3 cells assessed as decrease in cell viability at 100 uM after 48 hrs; type: functional, cell-based; in short: as §3

COc1ccc(C[C@H](N)C(=O)N[C@H]2[C@@H](O)[C@H](n3cnc4c(N(C)C)ncnc43)O[C@@H]2CO)cc1 [PUROMYCIN]
IC50 [1]: 300 nM
MIC [2]: 4 to 30 µM (≈ 1.89 to 14.1 µg/mL)
MIC [3]: 4 to 30 µM (≈ 1.89 to 14.1 µg/mL)
IC50 [4]: 300 nM
MIC [5]: 4 to 30 µM (≈ 1.89 to 14.1 µg/mL)
MIC [6]: 4 to 30 µM (≈ 1.89 to 14.1 µg/mL)

CC(=O)N[C@H]1[C@@H](O)[C@H](n2cnc3c(N(C)C)ncnc32)O[C@@H]1CO
Activity [7]: Active
Activity [8]: Active

COc1ccc(C[C@H](NC(C)=O)C(=O)N[C@H]2[C@@H](O)[C@H](n3cnc4c(N(C)C)ncnc43)O[C@@H]2CO)cc1
Activity [7]: Active
Activity [8]: Active

CC(=O)N[C@@H](CC(C)C)C(=O)N[C@H]1[C@@H](O)[C@H](n2cnc3c(N(C)C)ncnc32)O[C@@H]1CO
Activity [7]: Active
Activity [8]: Active

COc1ccc(C[C@H](O)C(=O)N[C@H]2[C@@H](O)[C@H](n3cnc4c(N(C)C)ncnc43)O[C@@H]2CO)cc1
Activity [7]: Active
Activity [8]: Active

Reference: ChEMBL document CHEMBL4266053, “Puromycins B-E, Naturally Occurring Amino-Nucleosides Produced by the Himalayan Isolate Streptomyces sp. PU-14G” (J Nat Prod, 2018)
